Data set [1] concerns the target T1, ATPase family AAA domain-containing protein 2 (Homo sapiens, UniProt Q6PL18).
T1 sequence (Q6PL18 whole entry): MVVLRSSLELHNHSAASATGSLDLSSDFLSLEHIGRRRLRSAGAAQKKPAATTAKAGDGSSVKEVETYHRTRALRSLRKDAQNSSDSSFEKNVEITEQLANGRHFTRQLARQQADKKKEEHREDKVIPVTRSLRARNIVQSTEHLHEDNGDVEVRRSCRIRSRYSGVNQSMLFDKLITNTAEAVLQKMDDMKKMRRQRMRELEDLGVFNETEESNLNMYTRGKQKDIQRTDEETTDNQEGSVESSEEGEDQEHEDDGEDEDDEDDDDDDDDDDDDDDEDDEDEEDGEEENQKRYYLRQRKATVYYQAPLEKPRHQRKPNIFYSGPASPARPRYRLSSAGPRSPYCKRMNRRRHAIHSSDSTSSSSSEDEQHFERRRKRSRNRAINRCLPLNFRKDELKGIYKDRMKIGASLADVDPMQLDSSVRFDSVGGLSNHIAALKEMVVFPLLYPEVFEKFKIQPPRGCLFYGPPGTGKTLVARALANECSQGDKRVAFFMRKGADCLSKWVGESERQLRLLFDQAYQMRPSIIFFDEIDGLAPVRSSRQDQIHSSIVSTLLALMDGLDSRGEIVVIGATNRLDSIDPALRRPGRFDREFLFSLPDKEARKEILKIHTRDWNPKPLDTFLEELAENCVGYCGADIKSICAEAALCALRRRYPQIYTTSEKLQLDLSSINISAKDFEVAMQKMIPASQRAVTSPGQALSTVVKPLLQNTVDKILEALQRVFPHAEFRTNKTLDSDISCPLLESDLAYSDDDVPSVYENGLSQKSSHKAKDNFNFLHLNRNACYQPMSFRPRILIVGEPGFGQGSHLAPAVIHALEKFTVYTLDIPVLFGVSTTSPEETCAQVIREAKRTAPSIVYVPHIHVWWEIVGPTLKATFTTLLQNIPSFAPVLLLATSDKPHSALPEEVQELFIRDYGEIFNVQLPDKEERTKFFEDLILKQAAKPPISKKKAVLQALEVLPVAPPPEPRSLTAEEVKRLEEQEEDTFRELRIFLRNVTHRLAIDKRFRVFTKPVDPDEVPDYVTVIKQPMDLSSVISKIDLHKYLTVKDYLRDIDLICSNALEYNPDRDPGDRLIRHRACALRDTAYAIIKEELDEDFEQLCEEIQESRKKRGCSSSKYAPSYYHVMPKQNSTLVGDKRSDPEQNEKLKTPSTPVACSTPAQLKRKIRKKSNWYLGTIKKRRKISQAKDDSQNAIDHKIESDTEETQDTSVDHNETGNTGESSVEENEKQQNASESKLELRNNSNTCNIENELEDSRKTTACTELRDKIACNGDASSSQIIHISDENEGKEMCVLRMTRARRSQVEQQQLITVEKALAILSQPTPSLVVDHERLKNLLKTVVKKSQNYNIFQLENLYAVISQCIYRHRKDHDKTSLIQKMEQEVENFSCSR
The experiment in a line: Displacement of biotinylated JQ1 from ATAD2 bromodomain (unknown origin) incubated for 20 mins by AlphaLISA assay.

A short description of data set [2]: Clearance in rat assessed as liver blood flow at 1 mg/kg,iv. The format is ADME, organism-based. Particulars: in vivo.
A short description of data set [3]: Unbound clearance in rat at 1 mg/kg,iv. In kind it is ADME, organism-based. Particulars: in vivo.
Data set [4] is described as follows: Protein binding in dog plasma. In kind it is ADME, cell-free, Canis lupus familiaris. The conditions noted are these: read-out: PPB (converted).
Data set [5] can be described thus: Intrinsic clearance in human liver microsomes. In kind it is ADME, Microsome. The conditions noted are these: read-out: CLH. In general terms: Liver microsomes are a subcellular fraction often used to study metabolism.
Data set [6] in a line: Cmax in dog at 2.5 mg/kg,po. The format is ADME, organism-based, Canis lupus familiaris. Further details: dose 2.5 mg/kg, route po. The conditions noted are these: in vivo.
A short description of data set [7]: Total clearance in dog at 0.5 mg/kg,iv. Particulars: in vivo. The format is ADME, organism-based, Canis lupus familiaris.
Data set [8] deals with T1, ATPase family AAA domain-containing protein 2. The data set can be described thus: Binding affinity to ATAD2 bromodomain (unknown origin) incubated for 60 mins by TR-FRET assay. (Time-resolved FRET reads energy transfer from a long-lived donor to a nearby acceptor.)
Data set [9] concerns MV4-11. The experiment in a line: In vivo inhibition of BRD4 in human MV4-11 cells xenografted in BALB/c mouse assessed as reduction in cellular MYC mRNA expression level in tumor at 15 mg/kg,sc BID and measured at 4 hrs by PCR anlaysis. The format is functional, organism-based. Put shortly: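 Pharmacodynamic study in MV-4-11 AML mouse xenograft. Dosing was 15 mg/kg subcutaneous twice daily. At 4, 8 and 12 h after the second dose, MYC mRNA was measured against vehicle, and compound levels were measured in plasma and tumor. Free plasma concentration was estimated alongside total levels.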

Data set [10] has as its system MV4-11. The experiment in a line: Antitumor activity against human MV4-11 cells xenografted in BALB/c mouse assessed as slower tumor regrowth after drug therapy removal at 10 mg/kg,sc BID in presence of doxorubicin at 2 mg/kg,iv BIW for 28 days. In kind it is functional, organism-based. Particulars: time 28.0 day. On the technique in general: In xenograft studies the graft and the host belong to different species.

Data set [11] can be described thus: Toxicity in rat assessed as GI mucosal atrophy at 2 to 20 mg/kg,po QD consecutive for 14 days followed by 2 weeks recovery period. In kind it is organism-based. The conditions noted are these: in vivo, 336 h, dose 2-20 mg/kg, time 14 day. In short, it runs like this:
(§1)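 Oral suspension given once daily for 14 consecutive days (rat 2, 6, 20 mg/kg; dog 2, 4, 6 mg/kg) in dose range-finding and GLP repeat-dose studies, GLP arms with an added 2-week recovery period; histopathology and clinical pathology findings recorded.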

The nature of data set [12]: Toxicity in rat assessed as GI mucosal erosion at 2 to 20 mg/kg,po QD consecutive for 14 days followed by 2 weeks recovery period. In kind it is organism-based. Particulars: in vivo, 336 h, dose 2-20 mg/kg, time 14 day. In short, it runs like this: as §1
A short description of data set [13]: Toxicity in rat assessed as degeneration of testicular seminiferous epithelium at 2 to 20 mg/kg,po QD consecutive for 14 days followed by 2 weeks recovery period. The format is organism-based. The conditions noted are these: in vivo, 336 h, dose 2-20 mg/kg, time 14 day. Put shortly:
as §1

Data set [14] in a line: Toxicity in dog assessed as hypocellularity of bone marrow with associated anemia and thrombocytopenia at 2 to 6 mg/kg,po QD consecutive for 14 days followed by 2 weeks recovery period. The format is organism-based, Canis lupus familiaris. The conditions noted are these: in vivo, 336 h, dose 2-6 mg/kg, time 14 day. Put shortly:
as §1

The values that follow come from ChEMBL document CHEMBL5252513, “Identification of a Benzoisoxazoloazepine Inhibitor (CPI-0610) of the Bromodomain and Extra-Terminal (BET) Family as a Candidate for Human Clinical Trials” (J Med Chem, 2016).

The source made the active and inactive calls. No cut-off for these calls is given here.

The term IC50 denotes the concentration that inhibits the measured activity by half. High values mean weaker potency, low ones greater potency. For orientation: Cmax means the highest concentration seen after dosing. By clearance is commonly meant a measure of how efficiently the substance is removed, as volume per time. Lower therefore signals a low capacity for elimination.

As for `Cc1noc2c1-c1ccccc1C(c1ccc(Cl)cc1)=N[C@H]2CC(N)=O` [PELABRESIB], the IC50 in data set [1] and in data set [8] was > 80 µM each time. Also, the QH in [2] amounted to 36%. In addition, the CL free in [3] turned out to be 283 mL/min/kg. In data set [4], the fraction unbound is 0.04. In addition, the predicted hepatic clearance in [5] is 10 mL/min/kg. The compound further had a Cmax in data set [6] of 2900 nM. Further, the clearance in data set [7] was 1.83 mL/min/kg. In addition, in data set [9], the inhibition entry is “Active”. Besides, the outcome in data set [10] was Active. Also, the Activity result in [11], in data set [12], in [13] and in [14] was “Toxic” each time.
